Residues, ends and D or L forms follow the SMILES beside them. *: point of attachment. X2 = CC(=O)O[C@@]12CO[C@@H]1C[C@H](O)[C@@]1(C)C(=O)[C@H](O)C3=C(C)[C@@H](OC(=O)[C@H](OC(=O)OCc4ccc(N*)cc4)[C@@H](NC(=O)OC(C)(C)C(F)(F)F)c4ccccc4)C[C@@](O)([C@@H](OC(=O)c4cccc(F)c4)[C@H]21)C3(C)C; X1 = CC(=O)O[C@@]12CO[C@@H]1C[C@H](O)[C@@]1(C)C(=O)[C@H](O)C3=C(C)[C@@H](OC(=O)[C@H](OC(=O)OCc4ccc(N*)cc4)[C@@H](NC(=O)OC(C)(C)C)c4ccccc4)C[C@@](O)([C@@H](OC(=O)c4ccccc4)[C@H]21)C3(C)C; Fmoc = O=C(OCC1c2ccccc2-c2ccccc21)*
Key:
SW-620 = experiment: Cytotoxicity against human SW-620 cells assessed as reduction in cell viability after 72 hrs by MTT assay; type: functional, cell-based; settings: SW-620, 72 h
Method in brief: (§1)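 Cells seeded at 5000/well and precultured 1 day. HCT116 grown in McCoy's 5A + 10% FBS; SW620 and HEK293 in DMEM + 10% FBS; CCD18Co in DMEM + 15% FBS. Compounds from 0.1 M DMSO stocks were tested at 10^-10 to 10^-4 mol/L in sixplicate: HCT116 and HEK293 for 48 h, SW620 and CCD18Co for 72 h, at 37 °C, 5% CO2. MTT (5 mg/mL) added for 4 h, then A570 read; IC50 estimated.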

HCT-116 [1] = experiment: Cytotoxicity against human HCT-116 cells assessed as reduction in cell viability after 48 hrs by MTT assay; type: functional, cell-based; settings: HCT-116, 48 h; method in brief: as §1
CCD-18Co = experiment: Cytotoxicity against human CCD-18Co cells assessed as reduction in cell viability after 72 hrs by MTT assay; type: cell-based; method in brief: as §1
HEK293 = experiment: Cytotoxicity against HEK293 cells assessed as reduction in cell viability after 48 hrs by MTT assay; type: cell-based; settings: Homo sapiens, HEK293, 48 h; method in brief: as §1
[2] = Half life of compound in PBS buffer at pH 7.4 at 50 ug/ml up to 72 hrs by RP-HPLC analysis; type: physicochemical; settings: dose 50 µg/ml
[3] = Half life in Sprague-Dawley rat plasma t 50 ug/ml up to 72 hrs by RP-HPLC analysis; type: ADME, cell-free; settings: dose 50 µg/ml
HCT-116 [4] = experiment: Antitumour activity against human HCT-116 cells xenografted in BALB/c nude mouse assessed as tumour growth inhibition at 5 mg/kg, ip administered once for every 7 days for 14 days relative to control; type: functional; settings: HCT-116, ip, 336 h, time 14 day, read-out: TGI
Method in brief: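 Male BALB/c nude mice received s.c. HCT116 cells (2 × 10^6 in 0.2 mL PBS). Once tumours reached 100-200 mm3, mice were randomized into groups of six. Dosing was ip, 0.1 mL/10 g, once every 7 days, in DMSO 0.5%/castor oil 5%/ethanol 5%/saline 89.5%; vehicle controls got solvent. Caliper volume V = L×W²×0.52 read every 2-3 days. Tumours excised and weighed on day 14.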

Structure (SMILES) | IC50 (SW-620) | IC50 (HCT-116 [1]) | IC50 (CCD-18Co) | IC50 (HEK293) | half-life at 50 ug/ml [2] | half-life at 50 ug/ml [3] | inhibition in vivo at 5 mg/kg (HCT-116 [4])
CC[C@H](C)[C@H](NC(=O)CNC(=O)[C@H](CC(C)C)NC(=O)[C@@H]1CCCN1C(=O)CNC(=O)OCC1c2ccccc2-c2ccccc21)C(=O)N[C@@H](C)C(=O)NCC(=O)N[C@@H](CCC(N)=O)C(=O)N[C@@H](CC(C)C)C(=O)Nc1ccc(COC(=O)O[C@@H](C(=O)O[C@H]2C[C@@]3(O)[C@@H](OC(=O)c4cccc(F)c4)[C@@H]4[C@]5(OC(C)=O)CO[C@@H]5C[C@H](O)[C@@]4(C)C(=O)[C@H](O)C(=C2C)C3(C)C)[C@@H](NC(=O)OC(C)(C)C(F)(F)F)c2ccccc2)cc1 (Fmoc-GPLGIAGQL-X2) | 0.21 µM | 0.439 µM | > 200 µM | 38.3 µM | > 72 h | 47.8 h | 
CC[C@H](C)[C@H](NC(=O)[C@H](C)NC(=O)[C@H](CCC(N)=O)NC(=O)[C@@H]1CCCN1C(=O)CNC(C)=O)C(=O)N[C@@H](C)C(=O)NCC(=O)N[C@@H](CCC(N)=O)C(=O)N[C@@H](CC(C)C)C(=O)Nc1ccc(COC(=O)O[C@@H](C(=O)O[C@H]2C[C@@]3(O)[C@@H](OC(=O)c4cccc(F)c4)[C@@H]4[C@]5(OC(C)=O)CO[C@@H]5C[C@H](O)[C@@]4(C)C(=O)[C@H](O)C(=C2C)C3(C)C)[C@@H](NC(=O)OC(C)(C)C(F)(F)F)c2ccccc2)cc1 (Ac-GPQAIAGQL-X2) | 0.65 µM | 0.0054 µM | > 200 µM | 94.1 µM | > 72 h | 24 h | 
CC(=O)NCC(=O)N1CCC[C@H]1C(=O)N[C@@H](CCC(N)=O)C(=O)NCC(=O)N[C@@H](CC(C)C)C(=O)N[C@@H](C)C(=O)NCC(=O)N[C@@H](CCC(N)=O)C(=O)N[C@@H](CC(C)C)C(=O)Nc1ccc(COC(=O)O[C@@H](C(=O)O[C@H]2C[C@@]3(O)[C@@H](OC(=O)c4ccccc4)[C@@H]4[C@]5(OC(C)=O)CO[C@@H]5C[C@H](O)[C@@]4(C)C(=O)[C@H](O)C(=C2C)C3(C)C)[C@@H](NC(=O)OC(C)(C)C)c2ccccc2)cc1 (Ac-GPQGLAGQL-X1) | 21.9 µM | 0.0052 µM | > 200 µM | 165 µM | 35.1 h | 14 h | 
CC[C@H](C)[C@H](NC(=O)CNC(=O)[C@H](CCSC)NC(=O)[C@@H]1CCCN1C(=O)CNC(C)=O)C(=O)N[C@@H](C)C(=O)NCC(=O)N[C@@H](CCC(N)=O)C(=O)N[C@@H](CC(C)C)C(=O)Nc1ccc(COC(=O)O[C@@H](C(=O)O[C@H]2C[C@@]3(O)[C@@H](OC(=O)c4ccccc4)[C@@H]4[C@]5(OC(C)=O)CO[C@@H]5C[C@H](O)[C@@]4(C)C(=O)[C@H](O)C(=C2C)C3(C)C)[C@@H](NC(=O)OC(C)(C)C)c2ccccc2)cc1 (Ac-GPMGIAGQL-X1) | 1.14 µM | 0.0072 µM | > 200 µM | 11 µM | > 72 h | 23.9 h | 
O=c1[nH]cc(F)c(=O)[nH]1 [FLUOROURACIL] | 6.96 µM | 26 µM | > 200 µM | 79.3 µM |  |  | 11.4%
CC[C@H](C)[C@H](NC(=O)[C@H](C)NC(=O)[C@H](CCC(N)=O)NC(=O)[C@@H]1CCCN1C(=O)CNC(C)=O)C(=O)N[C@@H](C)C(=O)NCC(=O)N[C@@H](CCC(N)=O)C(=O)N[C@@H](CC(C)C)C(=O)Nc1ccc(COC(=O)O[C@@H](C(=O)O[C@H]2C[C@@]3(O)[C@@H](OC(=O)c4ccccc4)[C@@H]4[C@]5(OC(C)=O)CO[C@@H]5C[C@H](O)[C@@]4(C)C(=O)[C@H](O)C(=C2C)C3(C)C)[C@@H](NC(=O)OC(C)(C)C)c2ccccc2)cc1 (Ac-GPQAIAGQL-X1) | > 200 µM | 0.0113 µM | > 200 µM | 106 µM | > 72 h | 12 h | 
CC(=O)NCC(=O)N1CCC[C@H]1C(=O)N[C@@H](CCC(N)=O)C(=O)NCC(=O)N[C@@H](CC(C)C)C(=O)N[C@@H](C)C(=O)NCC(=O)N[C@@H](CCC(N)=O)C(=O)N[C@@H](CC(C)C)C(=O)Nc1ccc(COC(=O)O[C@@H](C(=O)O[C@H]2C[C@@]3(O)[C@@H](OC(=O)c4cccc(F)c4)[C@@H]4[C@]5(OC(C)=O)CO[C@@H]5C[C@H](O)[C@@]4(C)C(=O)[C@H](O)C(=C2C)C3(C)C)[C@@H](NC(=O)OC(C)(C)C(F)(F)F)c2ccccc2)cc1 (Ac-GPQGLAGQL-X2) | > 200 µM | 0.0257 µM | > 200 µM | 6.17 µM | 48.3 h | 24.1 h | 
CC[C@H](C)[C@H](NC(=O)CNC(=O)[C@H](CC(C)C)NC(=O)[C@@H]1CCCN1C(=O)CNC(=O)OCC1c2ccccc2-c2ccccc21)C(=O)N[C@@H](C)C(=O)NCC(=O)N[C@@H](CCC(N)=O)C(=O)N[C@@H](CC(C)C)C(=O)Nc1ccc(COC(=O)O[C@@H](C(=O)O[C@H]2C[C@@]3(O)[C@@H](OC(=O)c4ccccc4)[C@@H]4[C@]5(OC(C)=O)CO[C@@H]5C[C@H](O)[C@@]4(C)C(=O)[C@H](O)C(=C2C)C3(C)C)[C@@H](NC(=O)OC(C)(C)C)c2ccccc2)cc1 (Fmoc-GPLGIAGQL-X1) | 1.01 µM | 0.0098 µM | > 200 µM | 15.2 µM | > 72 h | 35.9 h | 
CC[C@H](C)[C@H](NC(=O)CNC(=O)[C@H](CCSC)NC(=O)[C@@H]1CCCN1C(=O)CNC(C)=O)C(=O)N[C@@H](C)C(=O)NCC(=O)N[C@@H](CCC(N)=O)C(=O)N[C@@H](CC(C)C)C(=O)Nc1ccc(COC(=O)O[C@@H](C(=O)O[C@H]2C[C@@]3(O)[C@@H](OC(=O)c4cccc(F)c4)[C@@H]4[C@]5(OC(C)=O)CO[C@@H]5C[C@H](O)[C@@]4(C)C(=O)[C@H](O)C(=C2C)C3(C)C)[C@@H](NC(=O)OC(C)(C)C(F)(F)F)c2ccccc2)cc1 (Ac-GPMGIAGQL-X2) | > 200 µM | 0.0209 µM | > 200 µM | 21.3 µM | > 72 h | 24 h | 
